Screens: PubChem BioAssay, Broad Institute
This is a sample that favours compounds with a hit; in the whole collection about 2.6% have one here.
miR-122 sensor: miR-122 inhibition in Huh7 cells; Huh7 miR-122 Renilla luciferase sensor, 48 h; neutral wells = 0, positive control = 100; activation (reporter increase), % at 12.5 µM; 0.3% of 340,000 active;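 active means mean replicate activation score at least 90 and every replicate individually at or above 90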;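 further: higher luciferase means less miR-122 activity so hits act as miR-122 inhibitors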
rRNA inh HTS: inhibits bacterial ribosomal RNA function over humanized ribosomes | E. coli WT GFP vs humanized-ribosome RFP mutants, fluorescence, 24 h; stronger effect = lower value; DMSO median 0, no signal -100 | GFP signal change (wild-type ribosome), % (no concentration beside the values) | AID 720706 | 1.6% of 350,000 active;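 active means significant combined selectivity score with lowered wild-type GFP, culture density cut under 30%, mutant RFP and density less affected; inactive means any of these conditions unmet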
FN deposition inh: fibronectin deposition inhibition; AID 743247; 0.086% of 350,000 active; inhibition, % at 12.6 µM; AH1F fibroblasts, Alexa488-fibronectin deposition fluorescence, overnight;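 active means mean inhibition across replicates of 30% or more, regardless of how many single replicates reach that level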;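 further: positive control wells lacked labelled fibronectin entirely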
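Material: AH1F fibroblast monolayer depositing Alexa488-labelled fibronectin into matrix | Input: 10000 AH1F cells/well | Medium: DMEM plus 2% serum, read in PBS | Reagent: Alexa488-fibronectin, 24 nM final in well | Compound dosing: One dose per compound, pinned | Schedule: 1 h adhesion, overnight exposure | Measured by: Fluorescence at 485 nm excitation, 525 nm emission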
Vif inh: blocks HIV Vif function; HEK293T cells, Vif self-association by quenched fluorescence, imaging, 24 h; 0.35% of 340,000 active; inhibition, % at 7.49 µM; AID 602346; in the data active means inhibition above about 50%, passing the limit was not always enough
Env fusion inh: HIV envelope-mediated fusion inhibition; HeLa-JRFL Env/CEM21 cell fusion, luciferase; inhibition, % at 12.3 µM; 1.1% of 360,000 active; AID 651610;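 active means mean replicate inhibition score of at least 50 and every replicate individually at or above 50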;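 further: 0% = plate neutral controls and 100% = maraviroc near 300 nM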
S100A4 MyoIIA: inhibitors of human S100A4 binding to myosin IIA peptide; 0.14% of 360,000 active; inhibition, % at 10.7 µM; S100A4/TAMRA-MyoIIA peptide fluorescence polarization; P26447;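 active means mean inhibition of at least 70% across replicates, with every replicate also reaching that level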
Target sequence (P26447 whole entry, looked up): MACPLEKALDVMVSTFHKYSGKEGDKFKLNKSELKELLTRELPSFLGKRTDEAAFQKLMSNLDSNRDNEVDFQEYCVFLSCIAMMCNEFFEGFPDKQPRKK
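Assay system: human S100A4 monomer with TAMRA-labelled myosin IIA peptide / Buffer or medium: Calcium-containing HEPES buffer, pH 7.2 / Reagent: TAMRA-labelled myosin IIA heavy-chain peptide probe, 5 nM / Compound: one dose per compound / Timing: polarization read 5 min after assay mix addition, stable 5–60 min / Benchmarks: neutral control DMSO, positive control TFP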
The depositor's hits bear a star; [ ] = dose if it differs, or a comment.

How did O=C(C[C@H]1CC[C@H]2[C@@H](COC[C@H](O)CN2C(=O)Nc2cccc(F)c2)O1)NCc1ccccc1Cl do in these assays?
miR-122 sensor: -4[16.7 µM]; rRNA inh HTS: -23; FN deposition inh: -3; S100A4 MyoIIA: -1

What do the screens show for `COc1ccc2c3c([nH]c2c1)[C@@H](CO)N(C(=O)c1cccc(F)c1)CC31CCN(S(=O)(=O)c2cccs2)CC1`?
rRNA inh HTS: -4

How did C[C@H](CO)N1C[C@H](C)[C@H](CN(C)Cc2ccc3c(c2)OCO3)OCCCC[C@H](C)Oc2ccc(NC(=O)Nc3ccc4c(c3)OCO4)cc2C1=O do in these assays?
miR-122 sensor: 5[16.7 µM]; rRNA inh HTS: -22; FN deposition inh: 7; Env fusion inh: 66*[16.7 µM]; S100A4 MyoIIA: -2

What do the screens show for `O=C(Cc1cccnc1)N[C@@H]1CC[C@@H](CCn2cc(-c3ccccc3F)nn2)O[C@H]1CO`?
rRNA inh HTS: 0; Env fusion inh: 16[16.7 µM]; S100A4 MyoIIA: -1

What do the screens show for `COc1ccc(C[C@@H]2CCn3cc(nn3)COCCNC2=O)cc1`?
rRNA inh HTS: 2; FN deposition inh: 5

Results for CO[C@@H]1CN(C)C(=O)c2cc(NC(=O)Cc3ccccc3)ccc2OC[C@H](C)NC[C@@H]1C ?
rRNA inh HTS: 2; FN deposition inh: -2; Env fusion inh: -36[16.7 µM]; S100A4 MyoIIA: 1

Results for CCc1ccc(/C=N/NC(=O)c2nnn(-c3nonc3N)c2C(C)C)cc1 ?
miR-122 sensor: -4; rRNA inh HTS: 1; FN deposition inh: 13; Vif inh: -8; Env fusion inh: -10; S100A4 MyoIIA: -4

What do the screens show for `COc1ccc(NC(=O)Nc2ccc3c(c2)C(=O)N([C@H](C)CO)C[C@@H](C)[C@@H](CN(C)S(=O)(=O)c2ccc(F)cc2)O3)cc1`?
miR-122 sensor: 22[16.7 µM]; rRNA inh HTS: -1; Env fusion inh: 28[16.7 µM]

How did COc1ccc(NC(=O)Nc2ccc3c(c2)C(=O)N([C@@H](C)CO)C[C@H](C)[C@@H](CN(C)Cc2ccc(Cl)c(Cl)c2)OCCCC[C@@H](C)O3)cc1 do in these assays?
miR-122 sensor: 3[16.7 µM]; rRNA inh HTS: -6; Env fusion inh: 14[16.7 µM]; S100A4 MyoIIA: -7

Results for Cc1ccccc1N1CCN(Cc2nc(Cc3ccccc3)no2)CC1 ?
rRNA inh HTS: -28*; FN deposition inh: -6; Vif inh: -3; Env fusion inh: -13; S100A4 MyoIIA: 3

How did CCC(=O)N1CCCc2cc(S(=O)(=O)N3CCN(c4ccccc4F)CC3)ccc21 do in these assays?
rRNA inh HTS: -2; FN deposition inh: 3; Vif inh: -5; Env fusion inh: 41*; S100A4 MyoIIA: 1

How did Fc1cccc(CCN2C(=S)NC[C@@H]2CC2CCCCC2)c1 do in these assays?
miR-122 sensor: 1; rRNA inh HTS: -23*; FN deposition inh: 8; Vif inh: -5; Env fusion inh: 43; S100A4 MyoIIA: 1

What do the screens show for `CCN(Cc1ccccc1)C(c1cccs1)c1nnnn1C1CCCCC1` (stereo unspecified)?
FN deposition inh: -7; Vif inh: -5; Env fusion inh: 96*

How did COc1cc(NC(=O)C/C(C)=N/NC(=O)Cc2ccc(Cl)cc2)c(OC)cc1Cl do in these assays?
miR-122 sensor: 8; FN deposition inh: 0; Vif inh: 73*

How did COc1ccc2c3c([nH]c2c1)[C@@H](CO)N(C(=O)Nc1ccccc1F)CC31CN(C(=O)c2ccccc2F)C1 do in these assays?
rRNA inh HTS: 7; S100A4 MyoIIA: 5

Results for CO[C@H]1CN(C)C(=O)c2cc(NC(=O)Nc3cccc(F)c3)ccc2OC[C@H](C)N(C(=O)C2CC2)C[C@@H]1C ?
miR-122 sensor: -13[16.7 µM]; rRNA inh HTS: -2; FN deposition inh: 5; Env fusion inh: 8[16.7 µM]

How did C[C@@H]1CN([C@@H](C)CO)C(=O)c2cccc(NC(=O)c3ccc(-c4nccs4)cc3)c2O[C@@H]1CN(C)Cc1ccc(C(=O)Nc2ccccc2N)cc1 do in these assays?
miR-122 sensor: 213*[16.7 µM]; rRNA inh HTS: -1; Env fusion inh: -108[16.7 µM]; S100A4 MyoIIA: -3

What do the screens show for `Cc1oc2ccc(O)cc2c1C(=O)c1ccc(Br)cc1`?
rRNA inh HTS: -23*; FN deposition inh: 34*; Vif inh: -11; Env fusion inh: -4; S100A4 MyoIIA: 0

What do the screens show for `NC(=O)NC(c1ccccc1)c1cccc2ccccc12` (stereo unspecified)?
miR-122 sensor: 4; rRNA inh HTS: -33*; S100A4 MyoIIA: -19
